The results in this text go back to ChEMBL document CHEMBL3102760, “Novel PARP-1 inhibitors based on a 2-propanoyl-3H-quinazolin-4-one scaffold” (Bioorg Med Chem Lett, 2014).

Series [1] can be described thus: Half life in human hepatocytes. Type of series: ADME, cell-based, Hepatocyte.
The nature of series [2]: Metabolic stability in human plasma assessed as compound recovery after 2 hrs. The series is classed as ADME, cell-free. To be noted: read-out: Drug recovery.
Series [3] in a line: Ratio of drug level in blood to plasma (unknown origin) after 60 mins. The series is classed as ADME. The note with it: blood and plasma.
Series [4] in a line: Activity at P-gp (unknown origin). Type of series: ADME. The note with it: human.
Series [5] in a line: Efflux ratio of permeability in human Caco2 cells. The series is classed as ADME, cell-based. To be noted: Caco-2. Summed up:
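Bidirectional Caco-2 cell monolayer permeability assay; the efflux ratio was derived from the two transport directions.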

The target of series [6] is T1, Poly [ADP-ribose] polymerase 1 (Homo sapiens, UniProt P09874). Nature of the series: Inhibition of PARP-1-mediated PARylation in H2O2-induced human HeLa cells preincubated for 3 hrs followed by H2O2 addition measured after 5 mins by Draq5 staining-based fluorescence assay. Type of series: cell-based. Put shortly:
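HeLa cell PARylation assay; EC50 values are the mean of two experiments.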

The target in series [7] is T1, Poly [ADP-ribose] polymerase 1. Nature of the series: Inhibition of GST-tagged recombinant human PARP-1 expressed in Escherichia coli after 30 mins by fluorescence-based assay.
A short description of series [8]: Growth inhibition of human MDA-MB-436 cells after 7 days by SRB assay. The note with it: MDA-MB-436, 7 days.
The subject of series [9] is MX1. Nature of the series: Antitumor activity against human MX1 cells xenografted in SCID beige mouse assessed as tumor volume inhibition at 200 mg/kg, ip administered qd for 5 days per week up to 3 weeks relative to control. The series is classed as functional. Also on record: scale not given: the % may be the effect or the level left. To be noted: route intraperitoneal. Summed up: (§1)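 MX1 breast carcinoma cells were xenografted into athymic SCID beige mice, with dosing starting 7 days after tumor injection. Compound was given intraperitoneally at 200 mg/10 mL/kg, schedule qdx5/wx3w, versus a vehicle group; 8 mice per group. Tumor volume and body weight loss were read at day +38. Tumor volume was compared with the vehicle group by Mann-Whitney test.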

Series [10] concerns Mus musculus. Nature of the series: Toxicity in SCID beige mouse xenografted with human MX1 cells assessed as body weight loss at 200 mg/kg, ip administered qd for 5 days per week up to 3 weeks relative to control. Also noted: dose 200 mg/kg, route intraperitoneal. Type of series: organism-based. To be noted: in vivo. Summed up:
as §1

Series [11] deals with Mus musculus. Kind of series: Toxicity in SCID beige mouse xenografted with human MX1 cells assessed as lethality at 200 mg/kg, ip administered qd for 5 days per week up to 3 weeks. The series is classed as organism-based. Also on record: dose 200 mg/kg, route intraperitoneal. The note with it: in vivo. Put shortly:
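Athymic SCID beige mice carrying MX1 breast carcinoma xenografts (BRCA1 deletion, BRCA2 mutation), 8 per group. Treatment began 7 days after tumour cell injection: ip at 200 mg/kg in 10 mL/kg, once daily 5 days/week for 3 weeks, with a vehicle-treated control group. Lethality was scored as deaths per group. Body-weight loss % was recorded alongside, and tumour volume was measured at day +38.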

T1 sequence (P09874 whole entry): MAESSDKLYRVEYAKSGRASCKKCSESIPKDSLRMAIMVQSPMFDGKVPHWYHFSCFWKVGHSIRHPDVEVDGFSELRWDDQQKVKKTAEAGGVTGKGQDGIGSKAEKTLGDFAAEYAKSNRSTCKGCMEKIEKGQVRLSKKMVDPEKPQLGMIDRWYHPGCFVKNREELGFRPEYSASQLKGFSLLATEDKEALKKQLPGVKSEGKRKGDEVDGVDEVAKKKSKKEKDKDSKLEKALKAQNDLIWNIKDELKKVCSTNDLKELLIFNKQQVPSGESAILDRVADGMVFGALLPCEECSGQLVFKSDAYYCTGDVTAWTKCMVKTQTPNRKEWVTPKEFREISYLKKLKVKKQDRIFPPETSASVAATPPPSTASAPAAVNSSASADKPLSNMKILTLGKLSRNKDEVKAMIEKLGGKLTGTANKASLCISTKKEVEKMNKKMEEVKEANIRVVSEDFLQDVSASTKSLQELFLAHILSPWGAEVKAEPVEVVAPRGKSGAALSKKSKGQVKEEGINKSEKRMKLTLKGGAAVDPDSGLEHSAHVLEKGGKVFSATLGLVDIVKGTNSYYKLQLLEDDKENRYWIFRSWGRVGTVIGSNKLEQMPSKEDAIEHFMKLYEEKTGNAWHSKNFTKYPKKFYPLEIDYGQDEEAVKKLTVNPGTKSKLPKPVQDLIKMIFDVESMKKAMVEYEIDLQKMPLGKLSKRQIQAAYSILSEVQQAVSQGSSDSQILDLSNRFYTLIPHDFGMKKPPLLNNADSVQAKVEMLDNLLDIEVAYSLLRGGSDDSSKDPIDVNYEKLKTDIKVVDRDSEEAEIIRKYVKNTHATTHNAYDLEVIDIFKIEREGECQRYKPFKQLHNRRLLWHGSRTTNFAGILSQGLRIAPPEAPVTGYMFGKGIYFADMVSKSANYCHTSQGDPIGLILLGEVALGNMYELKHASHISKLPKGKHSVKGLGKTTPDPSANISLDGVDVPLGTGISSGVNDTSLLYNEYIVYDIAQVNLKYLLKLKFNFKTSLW

For `O=C(CCc1nc2ccccc2c(=O)[nH]1)N1CCN(C(=O)c2ccc(F)cc2)CC1`, in [1], the half-life was determined as 10.3 h. For the same compound, in series [2], the remaining at 2 h was found to be 57%. In series [3], the blood plasma ratio at 1 h is 0.4. The Activity entry in series [4] is given as “Not Active”. Also, in series [5], the efflux ratio is 6. The EC50 in [6] turned out to be 0.467 µM. Besides, the figures for the half-inhibitory concentration (IC50) in series [7] and in [8] were 0.0561 µM and 19.5 µM, respectively.

As for `NS(=O)(=O)Nc1ccc(NC(=O)CCn2c(=O)[nH]c(=O)c3ccccc32)cc1`, the IC50 in [7] was 0.41 µM. On the same count and under the same terms, in the case of `NC(=O)c1ccccc1OCC(=O)N1CC(=O)Nc2cc(C(F)(F)F)ccc21` it was 1.06 µM; in that of `Cc1ccc(NS(=O)(=O)c2ccc(NC(=O)Cn3c(=O)[nH]c(=O)c4ccccc43)cc2C)c(C)c1`, 1.28 µM. Still for that read-out and setting: in the case of `CN(C)CC(C)(C)CN/C=C1/C(=O)NC(=O)c2ccccc21` it was 0.0874 µM; in that of `O=C1NC(=O)c2ccccc2/C1=C\c1ccc(F)cc1`, 2.54 µM; in that of `O=C(c1n[nH]c(=O)c2ccccc12)N1CCN(/C=C/c2ccccc2)CC1`, 0.26 µM. On the same count and under the same terms, in the case of `CC(=O)Nc1ccc(NC(=O)CCn2c(=O)[nH]c(=O)c3ccccc32)cc1` it was 0.76 µM. On to `Cc1oc(C(N)=O)cc1COc1ccccc1C(N)=O`, for which, in series [7], the IC50 was determined as 1.66 µM. Turning to `Cc1ccc2c(c1)CCCN2C(=O)CCc1nc2ccccc2c(=O)[nH]1`, the IC50 in series [7] is 1.03 µM. Consider `O=C(Cc1n[nH]c(=O)c2ccccc12)NCC(c1ccccc1Cl)N1CCCC1` (stereo not drawn), for which the half-maximal inhibitory concentration (IC50) in [7] was 1.96 µM.

For `Cn1nnc2c(C(N)=O)ncn2c1=O` [TEMOZOLOMIDE], half-maximal inhibition in series [8] (IC50) was put at 120 µM.

On to `O=C1NC(=O)c2ccccc2/C1=C\Nc1ccccc1N1CCCCC1`, for which the half-maximal inhibitory concentration (IC50) in [7] came to 1.21 µM. For `Cc1c(C(=O)N2CCN(C(=O)CCc3nc4ccccc4c(=O)[nH]3)CC2)oc2ccccc12`, the IC50 in series [7] was determined as 0.13 µM. Still for that read-out and setting: for `CC(=O)c1ccc(N2CCN(C(=O)COc3ccccc3C(N)=O)CC2)c(F)c1` the value was 0.28 µM. `O=C(Cc1n[nH]c(=O)c2ccccc12)NCc1ccc(S(=O)(=O)N2CCOCC2)cc1`: the IC50 in [7] was found to be 0.6 µM. For the compound `NC(=O)C1CCN(C(=O)CCc2nc(O)c3ccccc3n2)CC1`, the IC50 in [7] was determined as 0.27 µM. `C=CCOC(=O)N1CCCC(C(=O)N2CCN(C(=O)CCc3nc4ccccc4c(=O)[nH]3)CC2)C1` (stereo not drawn): the IC50 in series [7] was 0.3 µM. In the case of `O=C1CN(C(=O)CCc2nc3ccccc3c(=O)[nH]2)CCN1`, the IC50 in series [7] turned out to be 0.19 µM.

Consider `O=C(CN1CCN(C(=O)Cc2n[nH]c(=O)c3ccccc23)CC1)Nc1cccc(F)c1`, for which the half-inhibitory concentration (IC50) in [7] is 1.1 µM. `O=C(CCn1c(=O)[nH]c(=O)c2ccccc21)Nc1ccccc1F`: the IC50 in [7] came to 1.52 µM. In the case of `O=C1CN(C(=O)CSc2nc3ccccc3c(=O)[nH]2)c2ccccc2N1`, the 50% inhibitory concentration (IC50) in series [7] amounted to 0.54 µM. Still for that read-out and setting: for `O=C(CCc1nc2ccccc2c(=O)[nH]1)N1CCN(C(=O)C2CCCC2)CC1` the value was 0.11 µM; for `O=C(CCc1nc2ccccc2c(=O)[nH]1)N1CCN(C(=O)C2CCCO2)CC1` (stereo not drawn), 0.13 µM; for `O=C(Cc1n[nH]c(=O)c2ccccc12)NCCc1ccc2c(c1)OCCO2`, 0.28 µM. Turning to `O=C(Cc1n[nH]c(=O)c2ccccc12)NCc1ccc(N2CCOCC2)nc1`, the 50% inhibitory concentration (IC50) in series [7] came to 0.0498 µM.

For `C=CCN1CCCC(C(=O)N2CCN(C(=O)CCc3nc4ccccc4c(=O)[nH]3)CC2)C1` (stereo not drawn), the half-maximal inhibitory concentration (IC50) in series [7] is 0.22 µM. As for `CC(NC(=O)Cc1n[nH]c(=O)c2ccccc12)c1ccc2c(c1)CCCC2` (stereo not drawn), in [7], the IC50 stood at 1.86 µM. As for `CC(C)NS(=O)(=O)c1ccc(NC(=O)Cc2n[nH]c(=O)c3ccccc23)cc1`, in [7], the 50% inhibitory concentration (IC50) came out at 0.69 µM. For `Cc1ccc(NC(=O)CCn2c(=O)[nH]c(=O)c3ccccc32)c(O)c1`, in series [7], the 50% inhibitory concentration (IC50) was 0.35 µM. As for `O=C(CCc1nc2ccccc2c(=O)[nH]1)N1CCN(C(=O)C2CC2)CC1`, in series [6], the EC50 was determined as 0.707 µM. Besides, the concentration for half-maximal inhibition (IC50) in [7] was 0.0671 µM; in series [8], 51.1 µM.

For the compound `CC(NC(=O)COc1ccccc1C(N)=O)c1ccccc1` (stereo not drawn), the 50% inhibitory concentration (IC50) in series [7] is 0.82 µM. The same measure, in the same setting: for `NC(=O)c1ccc(COc2ccccc2C(N)=O)cc1` the value was 0.82 µM; for `NC(=O)c1ccc(NC(=O)CCn2c(=O)[nH]c(=O)c3ccccc32)cc1`, 0.13 µM; for `CC(=O)c1ccc(NC(=O)CCn2c(=O)[nH]c(=O)c3ccccc32)cc1`, 0.0876 µM. For `NC(=O)c1ccc(NC(=O)CCCc2nc3ccccc3c(=O)[nH]2)cc1`, the IC50 in [7] came out at 4.7 µM.

Compound `O=C(CCc1nc2ccccc2c(=O)[nH]1)N1CCN(C(=O)c2ccc[nH]2)CC1` showed an EC50 in [6] of 0.865 µM. In addition, the half-inhibitory concentration (IC50) amounted to 0.0295 µM in series [7] and 18.1 µM in [8]. Take `O=C(CCc1nc2ccccc2c(=O)[nH]1)N1CCN(C(=O)C2CCCNC2)CC1` (stereo not drawn): the IC50 in [7] was 0.0319 µM. Take `CCN(CC(=O)Cc1c(F)cccc1F)C(=O)Cc1n[nH]c(=O)c2ccccc12`: the 50% inhibitory concentration (IC50) in [7] was found to be 0.6 µM.

Consider `O=C(CCc1nc2ccccc2c(=O)[nH]1)N1CCN(C(=O)c2ccco2)CC1`, for which the IC50 in [7] is 0.0285 µM. Consider `O=C(CCc1nc2ccccc2c(=O)[nH]1)N1CCN(C(=O)c2cccs2)CC1`, for which the Activity in series [9] is on record as 47%; in series [4], “Not Active”; in [10], 10%; in series [11], “Non-toxic”. Moreover, the half-life in series [1] worked out at 9.73 h. For the same compound, the remaining at 2 h in [2] was 50%. Besides, the blood plasma ratio at 1 h in [3] came out at 0.4. Also, the efflux ratio in series [5] is 5.8. In addition, the concentration giving a half-maximal response (EC50) in [6] was found to be 0.256 µM. Besides, the IC50 in series [7] amounted to 0.0098 µM; in series [8] it was 17.3 µM. Turning to `NC(=O)c1ccccc1OCC(=O)N1CCc2ccccc2C1`, in series [7], the half-inhibitory concentration (IC50) is 0.0429 µM.
